In ChEMBL document CHEMBL1828552, “Synthesis and studies of novel 2-(4-cyano-3-trifluoromethylphenyl amino)-4-(quinoline-4-yloxy)-6-(piperazinyl/piperidinyl)-s-triazines as potential antimicrobial, antimycobacterial and anticancer agents” (2011):
≈ marks a conversion by molar mass, not a printed value.

System: Escherichia coli
Assay: Antibacterial activity against 10^5 CFU/mL Escherichia coli MTCC 739 after 24 hrs by agar streak dilution method
Format: functional
Settings: MTCC 739, 24 h
Method in brief: (§1)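 Agar streak dilution. Stock 100 µg/mL in DMSO; graded amounts were mixed into molten nutrient agar and poured at 4–5 mm depth. Plates carried serial dilutions over […]. About 10⁵ CFU/mL of each bacterium was applied, and plates were incubated at 37 ± 1 °C for 24 h. MIC was read from the dilution series.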

| SMILES | MIC |
| --- | --- |
| N#Cc1ccc(Nc2nc(Oc3ccnc4ccccc34)nc(N3CCN(c4ccc(F)cc4)CC3)n2)cc1C(F)(F)F | 50 µg/mL (≈ 85.2 µM) |

System: Klebsiella pneumoniae
Assay: Antibacterial activity against 10^5 CFU/mL Klebsiella pneumoniae MTCC 109 after 24 hrs by agar streak dilution method
Format: functional
Settings: MTCC 109, 24 h
Method in brief: as §1

| SMILES | MIC |
| --- | --- |
| N#Cc1ccc(Nc2nc(Oc3ccnc4ccccc34)nc(N3CCN(c4ccc(F)cc4)CC3)n2)cc1C(F)(F)F | 25 µg/mL (≈ 42.6 µM) |

System: Proteus vulgaris
Assay: Antibacterial activity against 10^5 CFU/mL Proteus vulgaris MTCC 1771 after 24 hrs by disc diffusion technique
Format: functional
Settings: not given
Method in brief: (§2)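 Disc diffusion on Mueller–Hinton agar poured 5 mm deep. The surface was swabbed with a 10⁵ CFU/mL […] suspension. Filter-paper discs 6.25 mm in diameter were soaked in compound in DMSO and placed on the agar. Plates were incubated 24 h at 37 ± 1 °C, and the inhibition zone was measured in mm. A DMSO disc served as blank.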

| SMILES | inhibition zone (IZ) |
| --- | --- |
| N#Cc1ccc(Nc2nc(Oc3ccnc4ccccc34)nc(N3CCN(c4ccc(F)cc4)CC3)n2)cc1C(F)(F)F | 24 mm |

System: Aspergillus niger
Assay: Antifungal activity against 10^5 CFU/mL Aspergillus niger MTCC 282 after 48 hrs by disc diffusion technique
Format: functional
Settings: not given

| SMILES | inhibition zone (IZ) |
| --- | --- |
| N#Cc1ccc(Nc2nc(Oc3ccnc4ccccc34)nc(N3CCN(c4ccc(F)cc4)CC3)n2)cc1C(F)(F)F | 26 mm |

System: Aspergillus niger
Assay: Antifungal activity against 10^5 CFU/mL Aspergillus niger MTCC 282 after 48 hrs by agar streak dilution method
Format: functional
Settings: MTCC 282, 48 h
Method in brief: (§3)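 Agar streak dilution for fungi. Stock 100 µg/mL in DMSO; graded amounts were mixed into molten Sabouraud dextrose agar and poured at 4–5 mm depth. Serial dilutions ran over […]. About 10⁵ CFU/mL inoculum was applied, with incubation at 37 ± 1 °C for 48 h. MIC was read from the dilution series.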

| SMILES | MIC |
| --- | --- |
| N#Cc1ccc(Nc2nc(Oc3ccnc4ccccc34)nc(N3CCN(c4ccc(F)cc4)CC3)n2)cc1C(F)(F)F | 12.5 µg/mL (≈ 21.3 µM) |

System: Bacillus cereus
Assay: Antibacterial activity against 10^5 CFU/mL Bacillus cereus MTCC 619 after 24 hrs by agar streak dilution method
Format: functional
Settings: MTCC 619, 24 h
Method in brief: as §1

| SMILES | MIC |
| --- | --- |
| N#Cc1ccc(Nc2nc(Oc3ccnc4ccccc34)nc(N3CCN(c4ccc(F)cc4)CC3)n2)cc1C(F)(F)F | 6.25 µg/mL (≈ 10.7 µM) |

System: Pseudomonas aeruginosa
Assay: Antibacterial activity against 10^5 CFU/mL Pseudomonas aeruginosa MTCC 741 after 24 hrs by agar streak dilution method
Format: functional
Settings: MTCC 741, 24 h
Method in brief: as §1

| SMILES | MIC |
| --- | --- |
| N#Cc1ccc(Nc2nc(Oc3ccnc4ccccc34)nc(N3CCN(c4ccc(F)cc4)CC3)n2)cc1C(F)(F)F | 25 µg/mL (≈ 42.6 µM) |

System: Shigella flexneri
Assay: Antibacterial activity against 10^5 CFU/mL Shigella flexneri MTCC 1457 after 24 hrs by agar streak dilution method
Format: functional
Settings: MTCC 1457, 24 h
Method in brief: as §1

| SMILES | MIC |
| --- | --- |
| N#Cc1ccc(Nc2nc(Oc3ccnc4ccccc34)nc(N3CCN(c4ccc(F)cc4)CC3)n2)cc1C(F)(F)F | 50 µg/mL (≈ 85.2 µM) |

System: Bacillus cereus
Assay: Antibacterial activity against 10^5 CFU/mL Bacillus cereus MTCC 619 after 24 hrs by disc diffusion technique
Format: functional
Settings: not given
Method in brief: as §2

| SMILES | inhibition zone (IZ) |
| --- | --- |
| N#Cc1ccc(Nc2nc(Oc3ccnc4ccccc34)nc(N3CCN(c4ccc(F)cc4)CC3)n2)cc1C(F)(F)F | 26 mm |

System: DU-145
Assay: Cytotoxicity against […] human DU145 cells after 48 hrs by SRB assay
Format: functional
Settings: DU-145, 48 h
Method in brief: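 SRB assay in DU-145 cells grown in RPMI 1640 with 10% FBS and 2 mM L-glutamine. Cells were plated and held 24 h before addition of four 10-fold concentrations. After 48 h, cells were TCA-fixed, stained with 0.4% SRB and read at 540 nm. GI50, TGI and LC50 were derived against time-zero and control wells; each value is the mean of three experiments.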

| SMILES | GI50 | LC50 (concentration giving 50% net cell kill relative to time zero) | TGI |
| --- | --- | --- | --- |
| N#Cc1ccc(Nc2nc(Oc3ccnc4ccccc34)nc(N3CCN(c4ccc(F)cc4)CC3)n2)cc1C(F)(F)F | > 100 µM | > 100 µM | > 100 µM |

System: Aspergillus clavatus
Assay: Antifungal activity against 10^5 CFU/mL Aspergillus clavatus MTCC 1323 after 48 hrs by agar streak dilution method
Format: functional
Settings: MTCC 1323, 48 h
Method in brief: as §3

| SMILES | MIC |
| --- | --- |
| N#Cc1ccc(Nc2nc(Oc3ccnc4ccccc34)nc(N3CCN(c4ccc(F)cc4)CC3)n2)cc1C(F)(F)F | 50 µg/mL (≈ 85.2 µM) |

System: Salmonella typhi
Assay: Antibacterial activity against 10^5 CFU/mL Salmonella typhi MTCC 733 after 24 hrs by agar streak dilution method
Format: functional, Salmonella enterica subsp. enterica serovar Typhi
Settings: Salmonella enterica, MTCC 733, 24 h

| SMILES | MIC |
| --- | --- |
| N#Cc1ccc(Nc2nc(Oc3ccnc4ccccc34)nc(N3CCN(c4ccc(F)cc4)CC3)n2)cc1C(F)(F)F | 25 µg/mL (≈ 42.6 µM) |

System: Proteus vulgaris
Assay: Antibacterial activity against 10^5 CFU/mL Proteus vulgaris MTCC 1771 after 24 hrs by agar streak dilution method
Format: functional
Settings: MTCC 1771, 24 h
Method in brief: as §1

| SMILES | MIC |
| --- | --- |
| N#Cc1ccc(Nc2nc(Oc3ccnc4ccccc34)nc(N3CCN(c4ccc(F)cc4)CC3)n2)cc1C(F)(F)F | 25 µg/mL (≈ 42.6 µM) |

System: Pseudomonas aeruginosa
Assay: Antibacterial activity against 10^5 CFU/mL Pseudomonas aeruginosa MTCC 741 after 24 hrs by disc diffusion technique
Format: functional
Settings: not given
Method in brief: as §2

| SMILES | inhibition zone (IZ) |
| --- | --- |
| N#Cc1ccc(Nc2nc(Oc3ccnc4ccccc34)nc(N3CCN(c4ccc(F)cc4)CC3)n2)cc1C(F)(F)F | 23 mm |

System: Aspergillus fumigatus
Assay: Antifungal activity against 10^5 CFU/mL Aspergillus fumigatus MTCC 343 after 48 hrs by agar streak dilution method
Format: functional
Settings: MTCC 343, 48 h
Method in brief: as §3

| SMILES | MIC |
| --- | --- |
| N#Cc1ccc(Nc2nc(Oc3ccnc4ccccc34)nc(N3CCN(c4ccc(F)cc4)CC3)n2)cc1C(F)(F)F | 50 µg/mL (≈ 85.2 µM) |

System: Salmonella typhi
Assay: Antibacterial activity against 10^5 CFU/mL Salmonella typhi MTCC 733 after 24 hrs by disc diffusion technique
Format: functional, Salmonella enterica subsp. enterica serovar Typhi
Settings: not given
Method in brief: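 Disc diffusion. Mueller-Hinton agar autoclaved 120 °C 30 min, poured 5 mm deep. Surface swabbed with 10⁵ CFU/mL suspension […]. 6.25 mm filter-paper discs soaked in compound in DMSO; DMSO-only disc as blank. Incubated 37 ± 1 °C, 24 h for bacteria or 48 h for fungi. Ciprofloxacin and ketoconazole discs as reference drugs. Inhibition zone measured in mm.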

| SMILES | inhibition zone (IZ) |
| --- | --- |
| N#Cc1ccc(Nc2nc(Oc3ccnc4ccccc34)nc(N3CCN(c4ccc(F)cc4)CC3)n2)cc1C(F)(F)F | 24 mm |

System: Aspergillus fumigatus
Assay: Antifungal activity against 10^5 CFU/mL Aspergillus fumigatus MTCC 343 after 48 hrs by disc diffusion technique
Format: functional
Settings: not given

| SMILES | inhibition zone (IZ) |
| --- | --- |
| N#Cc1ccc(Nc2nc(Oc3ccnc4ccccc34)nc(N3CCN(c4ccc(F)cc4)CC3)n2)cc1C(F)(F)F | 24 mm |

System: Aspergillus clavatus
Assay: Antifungal activity against 10^5 CFU/mL Aspergillus clavatus MTCC 1323 after 48 hrs by disc diffusion technique
Format: functional
Settings: not given

| SMILES | inhibition zone (IZ) |
| --- | --- |
| N#Cc1ccc(Nc2nc(Oc3ccnc4ccccc34)nc(N3CCN(c4ccc(F)cc4)CC3)n2)cc1C(F)(F)F | 25 mm |

System: Klebsiella pneumoniae
Assay: Antibacterial activity against 10^5 CFU/mL Klebsiella pneumoniae MTCC 109 after 24 hrs by disc diffusion technique
Format: functional
Settings: not given
Method in brief: as §2

| SMILES | inhibition zone (IZ) |
| --- | --- |
| N#Cc1ccc(Nc2nc(Oc3ccnc4ccccc34)nc(N3CCN(c4ccc(F)cc4)CC3)n2)cc1C(F)(F)F | 23 mm |

System: Escherichia coli
Assay: Antibacterial activity against 10^5 CFU/mL Escherichia coli MTCC 739 after 24 hrs by disc diffusion technique
Format: functional
Settings: not given
Method in brief: as §2

| SMILES | inhibition zone (IZ) |
| --- | --- |
| N#Cc1ccc(Nc2nc(Oc3ccnc4ccccc34)nc(N3CCN(c4ccc(F)cc4)CC3)n2)cc1C(F)(F)F | 22 mm |

System: Staphylococcus aureus
Assay: Antibacterial activity against 10^5 CFU/mL Staphylococcus aureus MTCC 96 after 24 hrs by disc diffusion technique
Format: functional
Settings: not given
Method in brief: as §2

| SMILES | inhibition zone (IZ) |
| --- | --- |
| N#Cc1ccc(Nc2nc(Oc3ccnc4ccccc34)nc(N3CCN(c4ccc(F)cc4)CC3)n2)cc1C(F)(F)F | 25 mm |

System: Shigella flexneri
Assay: Antibacterial activity against 10^5 CFU/mL Shigella flexneri MTCC 1457 after 24 hrs by disc diffusion technique
Format: functional
Settings: not given
Method in brief: as §2

| SMILES | inhibition zone (IZ) |
| --- | --- |
| N#Cc1ccc(Nc2nc(Oc3ccnc4ccccc34)nc(N3CCN(c4ccc(F)cc4)CC3)n2)cc1C(F)(F)F | 21 mm |

System: Candida albicans
Assay: Antifungal activity against 10^5 CFU/mL Candida albicans MTCC 183 after 48 hrs by agar streak dilution method
Format: functional
Settings: MTCC 183, 48 h
Method in brief: as §3

| SMILES | MIC |
| --- | --- |
| N#Cc1ccc(Nc2nc(Oc3ccnc4ccccc34)nc(N3CCN(c4ccc(F)cc4)CC3)n2)cc1C(F)(F)F | 50 µg/mL (≈ 85.2 µM) |

System: Candida albicans
Assay: Antifungal activity against 10^5 CFU/mL Candida albicans MTCC 183 after 48 hrs by disc diffusion technique
Format: functional
Settings: not given

| SMILES | inhibition zone (IZ) |
| --- | --- |
| N#Cc1ccc(Nc2nc(Oc3ccnc4ccccc34)nc(N3CCN(c4ccc(F)cc4)CC3)n2)cc1C(F)(F)F | 24 mm |

System: Staphylococcus aureus
Assay: Antibacterial activity against 10^5 CFU/mL Staphylococcus aureus MTCC 96 after 24 hrs by agar streak dilution method
Format: functional
Settings: MTCC 96, 24 h
Method in brief: as §1

| SMILES | MIC |
| --- | --- |
| N#Cc1ccc(Nc2nc(Oc3ccnc4ccccc34)nc(N3CCN(c4ccc(F)cc4)CC3)n2)cc1C(F)(F)F | 25 µg/mL (≈ 42.6 µM) |
